According to ChEMBL document CHEMBL4145545, “Synthesis and structure-activity relationships of asymmetric dimeric β-carboline derivatives as potential antitumor agents” (Eur J Med Chem, 2018):
Calls of active or inactive are those of the source. The calls are words filed in the database; no cut-off is given here.

Tests used:
[1] = test system: HepG2; assay: Cytotoxicity against human HepG2 cells assessed as cell growth inhibition after 24 hrs by MTT assay; assay type: functional, cell-based; conditions: HepG2, 24 h
How it was run: (§1)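 Cell lines grown to log phase in RPMI-1640 with 10% FBS, penicillin and streptomycin. About 10^5 cells/mL were plated and pre-incubated 24 h at 37 °C in 5% CO2. Compounds were given in DMSO, final ≤2% (v/v). MTT read-out was OD at 490 nm. Triplicate wells per concentration, each assay run ≥3 times. IC50 is 50% OD reduction versus untreated cells, calculated by the Logit method. Cisplatin was the reference.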

[2] = test system: MCF7; assay: Cytotoxicity against human MCF7 cells assessed as cell growth inhibition after 24 hrs by MTT assay; assay type: functional, cell-based; conditions: MCF7, 24 h; how it was run: as §1
[3] = Cytotoxicity against human BGC cells assessed as cell growth inhibition after 24 hrs by MTT assay; assay type: functional, cell-based; how it was run: as §1
[4] = test system: A-375; assay: Cytotoxicity against human A375 cells assessed as cell growth inhibition after 24 hrs by MTT assay; assay type: functional, cell-based; conditions: A-375, 24 h; how it was run: as §1
[5] = test system: HT-29; assay: Cytotoxicity against human HT-29 cells assessed as cell growth inhibition after 24 hrs by MTT assay; assay type: functional, cell-based; conditions: HT-29, 24 h; how it was run: as §1
[6] = test system: 769-P; assay: Cytotoxicity against human 769-P cells assessed as cell growth inhibition after 24 hrs by MTT assay; assay type: functional, cell-based; how it was run: as §1
[7] = test system: SK-OV-3; assay: Cytotoxicity against human SKOV3 cells assessed as cell growth inhibition after 24 hrs by MTT assay; assay type: functional, cell-based; conditions: SK-OV-3, 24 h; how it was run: as §1
[8] = test system: ECa-109 cell line; assay: Cytotoxicity against human ECA109 cells assessed as cell growth inhibition after 24 hrs by MTT assay; assay type: functional, cell-based; conditions: ECa-109, 24 h; how it was run: as §1
[9] = test system: Lewis lung carcinoma cell line; assay: Cytotoxicity against mouse LLC cells assessed as cell growth inhibition after 24 hrs by MTT assay; assay type: functional, cell-based; how it was run: as §1
[10] = Acute toxicity in ip dosed Kunming mouse observed continuously for first 2 hrs, intermittently for next 24 hrs and occasionally thereafter for 14 days; assay type: organism-based; conditions: in vivo
How it was run: (§2)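 SPF KM mice, 6-8 weeks, 19-22 g, fasted overnight with water available. Single i.p. dose, 5.0 to 500 mg kg-1 in 0.5% CMC-Na, 10 mice per group (5 male, 5 female). Observed for behaviour, neurotoxic signs and deaths, then killed on day 14 and heart, liver and kidneys inspected macroscopically. LD50 derived graphically.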

[11] = test system: Mus musculus; assay: Neurotoxicity in Kunming mouse assessed as tremble at 5 to 500 mg/kg, ip observed continuously for first 2 hrs, intermittently for next 24 hrs and occasionally thereafter for 14 days; assay type: toxicity, organism-based; conditions: in vivo; how it was run: as §2
[12] = test system: Mus musculus; assay: Neurotoxicity in Kunming mouse assessed as twitch at 5 to 500 mg/kg, ip observed continuously for first 2 hrs, intermittently for next 24 hrs and occasionally thereafter for 14 days; assay type: toxicity, organism-based; conditions: in vivo; how it was run: as §2
[13] = test system: Mus musculus; assay: Neurotoxicity in Kunming mouse assessed as jumping behavior at 5 to 500 mg/kg, ip observed continuously for first 2 hrs, intermittently for next 24 hrs and occasionally thereafter for 14 days; assay type: toxicity, organism-based; conditions: in vivo; how it was run: as §2
[14] = test system: Mus musculus; assay: Neurotoxicity in Kunming mouse assessed as supination at 5 to 500 mg/kg, ip observed continuously for first 2 hrs, intermittently for next 24 hrs and occasionally thereafter for 14 days; assay type: toxicity, organism-based; conditions: in vivo; how it was run: as §2
[15] = test system: Mus musculus; assay: Acute toxicity in ip dosed Kunming mouse assessed as death at higher dose up to 4 to 8 hrs; assay type: organism-based; conditions: in vivo; how it was run: as §2
[16] = test system: Mus musculus; assay: Cardiotoxicity in Kunming mouse at 5 to 500 mg/kg, ip after 14 days by macroscopic method; assay type: toxicity, organism-based; conditions: in vivo, 336 h
[17] = test system: Mus musculus; assay: Nephrotoxicity in Kunming mouse at 5 to 500 mg/kg, ip after 14 days by macroscopic method; assay type: toxicity, organism-based; conditions: in vivo, 336 h
[18] = test system: Mus musculus; assay: Hepatotoxicity in Kunming mouse at 5 to 500 mg/kg, ip after 14 days by macroscopic method; assay type: toxicity, organism-based; conditions: in vivo, 336 h
[19] = test system: Sarcoma-180; assay: Antitumor activity against mouse Sarcoma 180 cells implanted in mouse assessed as tumor growth inhibition at 8.3 mg/kg, ip administered once per day for 7 consecutive days starting from 24 hrs post tumor inoculation and measured on day 21 post tumor inoculation relative to control; assay type: functional; conditions: Sarcoma-180, ip, read-out: TGI
How it was run: (§3)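 Tumor cells were harvested from 7-day donor tumors, and 2×10^6 viable cells/mouse were injected s.c. in the armpit. Groups of 10 female mice received i.p. compound daily for 7 days, starting 24 h after inoculation. Controls were vehicle (negative) and CTX 30 mg/kg (positive). Body weight was recorded every 3 days. On day 21 tumors were excised and weighed, and inhibition was calculated as (C−T)/C×100 from mean tumor weights.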

[20] = test system: Lewis lung carcinoma cell line; assay: Antitumor activity against mouse LLC cells implanted in mouse assessed as tumor growth inhibition at 8.3 mg/kg, ip administered once per day for 7 consecutive days starting from 24 hrs post tumor inoculation and measured on day 21 post tumor inoculation relative to control; assay type: functional; conditions: read-out: TGI; how it was run: as §3
[21] = test system: Lewis lung carcinoma cell line; assay: Antimigratory activity against mouse LLC cells assessed as reduction in wound closure at 50 uM after 24 hrs by inverted microscopic method; assay type: functional, cell-based
How it was run: (§4)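 HT-29 or LLC cells (about 1×10^6/mL) were grown to 90% confluence and given a single straight pipette-tip scratch. After a PBS wash, fresh FBS-containing medium with various compound concentrations was added for 24 h. Migration distance was measured under an inverted microscope. Each assay was done three times, with CA4P as positive control.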

[22] = test system: HT-29; assay: Antimigratory activity against human HT-29 cells assessed as reduction in wound closure at 0.5 to 50 uM after 24 hrs by inverted microscopic method; assay type: functional, cell-based; how it was run: as §4
[23] = test system: Chorioallantoic membrane; assay: In vivo antiangiogenic activity in chicken embryo chorioallantoic membrane at 50 uM/disc after 48 hrs by microscopic method; assay type: functional, organism-based; conditions: Gallus gallus
[24] = test system: Sarcoma-180; assay: Antitumor activity against mouse Sarcoma 180 cells implanted in mouse assessed as tumor growth inhibition at 7.5 mg/kg, ip administered once per day for 7 consecutive days starting from 24 hrs post tumor inoculation and measured on day 21 post tumor inoculation relative to control; assay type: functional; conditions: Sarcoma-180, ip, read-out: TGI; how it was run: as §3
[25] = test system: Lewis lung carcinoma cell line; assay: Antitumor activity against mouse LLC cells implanted in mouse assessed as tumor growth inhibition at 7.5 mg/kg, ip administered once per day for 7 consecutive days starting from 24 hrs post tumor inoculation and measured on day 21 post tumor inoculation relative to control; assay type: functional; conditions: read-out: TGI; how it was run: as §3
[26] = test system: Sarcoma-180; assay: Antitumor activity against mouse Sarcoma 180 cells implanted in mouse assessed as tumor growth inhibition at 1.6 mg/kg, ip administered once per day for 7 consecutive days starting from 24 hrs post tumor inoculation and measured on day 21 post tumor inoculation relative to control; assay type: functional; conditions: Sarcoma-180, ip, read-out: TGI; how it was run: as §3
[27] = test system: Lewis lung carcinoma cell line; assay: Antitumor activity against mouse LLC cells implanted in mouse assessed as tumor growth inhibition at 1.6 mg/kg, ip administered once per day for 7 consecutive days starting from 24 hrs post tumor inoculation and measured on day 21 post tumor inoculation relative to control; assay type: functional; conditions: read-out: TGI; how it was run: as §3
[28] = test system: HepG2; assay: Cytotoxicity against human HepG2 cells; assay type: functional, cell-based; how it was run: as §1
[29] = test system: MCF7; assay: Cytotoxicity against human MCF7 cells; assay type: functional, cell-based; how it was run: as §1
[30] = test system: HT-29; assay: Cytotoxicity against human HT-29 cells; assay type: functional, cell-based; how it was run: as §1

Row | Compound | IC50 [1] [µM] | IC50 [2] [µM] | IC50 [3] [µM] | IC50 [4] [µM] | IC50 [5] [µM] | IC50 [6] [µM] | IC50 [7] [µM] | IC50 [8] [µM] | IC50 [9] [µM] | LD50 at 14 days [10] [mg/kg] | Activity [11] | Activity [12] | Activity [13] | Activity [14] | Activity [15] | Activity [16] | Activity [17] | Activity [18] | other results
1 | COc1ccc(-c2nccc3c4ccccc4n(CCCCOc4ccc5c6ccnc(C)c6n(CCCc6ccccc6)c5c4)c23)cc1.Cl | 14.1 | 8.5 | 12.1 | 13.6 | 13.3 | 4.9 | 4.2 | 4.5 | 3.4 | 41.5 | Non-Toxic | Non-Toxic | Non-Toxic | Non-Toxic | Toxic | Non-Toxic | Non-Toxic | Non-Toxic | inhibition in vivo at 8.3 mg/kg [19]: 54.6%; inhibition in vivo at 8.3 mg/kg [20]: 48.1%; Activity [21]: Active; Activity [22]: Active; Activity [23]: Active
2 | Cc1nccc2c3ccc(OCCCCn4c5ccccc5c5ccnc(-c6cccs6)c54)cc3n(CCCc3ccccc3)c12.Cl | 8.1 | 12 | 11.4 | 14.6 | 18.1 | 11.9 | 11.2 | 4.9 | 4.2 | 37.5 | Non-Toxic | Non-Toxic | Non-Toxic | Non-Toxic | Toxic | Non-Toxic | Non-Toxic | Non-Toxic | inhibition in vivo at 7.5 mg/kg [24]: 47.3%; inhibition in vivo at 7.5 mg/kg [25]: 31.6%
3 | COc1ccc2c3ccnc(C)c3n(CCCCOc3ccc4c5ccnc(C)c5n(CCCc5ccccc5)c4c3)c2c1.Cl | 5.6 | 23.4 | 4.7 | 15.3 | 21.6 | 8.5 | 30 | 18.4 | 14.4 | 8 | Toxic | Toxic | Toxic | Toxic | Toxic | Non-Toxic | Non-Toxic | Non-Toxic | inhibition in vivo at 1.6 mg/kg [26]: 49.9%; inhibition in vivo at 1.6 mg/kg [27]: 38.2%
4 | CCCCn1c2cnccc2c2ccc(OCCCCCCOc3ccc4c5ccnc(C)c5n(CCCC)c4c3)cc21 | – | – | – | – | – | – | – | – | – | – | – | – | – | – | – | – | – | – | IC50 [28]: 13 µM; IC50 [29]: > 100 µM; IC50 [30]: 6.1 µM
